From publication PMC2911665 (The Journal of Cell Biology, 2010)
Numbering of substitutions follows the chain as printed. Values belong to the molecule of their own block, whether it stands above or below them. Where a SMILES comes first, the peptide text is derived from it. The star is where a group is joined. Cbz = O=C(OCc1ccccc1)*

Tests used:
[1] = tested on: iNOS degradation in Spsb2T/+ BMDMs; assay: iNOS degradation in Spsb2T/+ BMDMs after LPS/IFN-γ stimulation and wash; assay type: cell-based, mouse; details: 10 µM MG-132 in fresh medium after wash
Method in brief: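 Bone marrow macrophages (>95% CD11b+ after 6 d culture) from littermate controls, SPSB2-transgenic or SOCS-box-deleted transgenic mice, stimulated overnight with LPS/IFN-γ or left unstimulated. Washed, refed with medium ±10 µM MG-132 (proteasome inhibitor), lysed at set times after wash. Lysates run on SDS-PAGE, blotted with anti-iNOS, peroxidase secondary and ECL. Membranes stripped (0.1 M Gly, pH 2.9) and reprobed for tubulin as loading control.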

SPSB2 = SPSB2 binding to Par-4; ref Woo et al., 2006; cited from earlier work
SPSB1 = SPSB1 binding to Par-4; ref Woo et al., 2006; cited from earlier work
[2] = target: T1, SPSB2 SPRY domain (residues 12–224) (mouse, UniProt O88838 12-224); assay: ITC
T1 sequence (looked up): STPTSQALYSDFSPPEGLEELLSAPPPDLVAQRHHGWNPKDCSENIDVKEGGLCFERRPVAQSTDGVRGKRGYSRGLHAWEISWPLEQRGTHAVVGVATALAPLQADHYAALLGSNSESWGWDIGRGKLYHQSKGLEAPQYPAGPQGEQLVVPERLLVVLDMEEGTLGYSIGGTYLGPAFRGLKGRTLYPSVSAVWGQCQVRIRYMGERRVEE

Y120A-SPSB2 (12–224) = target: T2, Y120A-SPSB2 (12–224) (mouse, UniProt O88838 12-224, Y120A); assay: ITC
T2 sequence (looked up): T1 sequence (looked up) with Y109A

Molecule: CC(C)C[C@@H](C=O)NC(=O)[C@H](CC(C)C)NC(=O)[C@H](CC(C)C)NC(=O)OCc1ccccc1 [MG-132] (Cbz-Leu-Leu-Leu-aldehyde)
effect on enhanced iNOS degradation [1]: abrogated

B1: Par-4: prostate apoptosis response protein 4, SPSB binding partner containing ELNNNL (human) (protein, UniProt Q96IZ0 1-340, looked up)
PRKC apoptosis WT1 regulator …: MATGGYRTSSGLGGSTTDFLEEWKAKREKMRAKQNPPGPAPPGGGSSDAAGKPPAGALGTPAAAAANELNNNLPGGAPAAPAVPGPGGVNCAVGSAMLTRAAPGPRRSEDEPPAASASAAPPPQRDEEEPDGVPEKGKSSGPSARKGKGQIEKRKLREKRRSTGVVNIPAAECLDEYEDDEAGQKERKREDAITQQNTIQNEAVNLLDPGSSYLLQEPPRTVSGRYKSTTSVSEEDVSSRYSRTDRSGFPRYNRDANVSGTLVSSSTLEKKIEDLEKEVVRERQENLRLVRLMQDKEEMIGKLKEEIDLLNRDLDDIEDENEQLKQENKTLLKVVGQLTR
Kd (SPSB2): 4700 nM
Kd (SPSB1): 146 nM

Molecule: Ac-KEEKDINNNVKKT-NH2 [iNOS N-terminal peptide, wild type (Ac-KEEKDINNNVKKT-NH2)]
Kd [2]: 13.3 ± 3 nM
fold reduction of affinity against wild-type SPSB2 (12–224) (Y120A-SPSB2 (12–224)): ~5000 fold

Molecule: Ac-KEEKDIANNVKKT-NH2 [iNOS N-terminal peptide G (Ac-KEEKDIANNVKKT-NH2)]
Kd [2]: 17200 nM

Molecule: Ac-KEEKAINNNVKKT-NH2 [iNOS N-terminal peptide E (Ac-KEEKAINNNVKKT-NH2)]
Kd [2]: 21600 ± 750 nM

Molecule: Ac-KEEKDINANVKKT-NH2 [iNOS N-terminal peptide I (Ac-KEEKDINANVKKT-NH2)]
Kd [2]: 826 ± 20 nM

Molecule: Ac-KEAADINNNVKKT-NH2 [iNOS N-terminal peptide D (Ac-KEAADINNNVKKT-NH2)]
Kd [2]: 65.4 ± 7.4 nM

Molecule: Ac-KEEKDINNNVKAT-NH2 [iNOS N-terminal peptide M (Ac-KEEKDINNNVKAT-NH2)]
Kd [2]: 29.8 ± 12.2 nM

Molecule: Ac-KEEADINNNAKAT-NH2 [iNOS N-terminal peptide O (Ac-KEEADINNNAKAT-NH2)]
Kd [2]: 311 ± 37 nM

Continued by falling Kd [2], values first:

Kd [2]: 40500 nM
Molecule: Ac-KEEKDIQNNVKKT-NH2 [iNOS N-terminal peptide H (Ac-KEEKDIQNNVKKT-NH2)]

Kd [2]: 180 ± 39 nM
Molecule: Ac-KEEKDINNNAKAT-NH2 [iNOS N-terminal peptide N (Ac-KEEKDINNNAKAT-NH2)]

Kd [2]: 127 ± 23 nM
Molecule: Ac-KEEADINNNVKKT-NH2 [iNOS N-terminal peptide C (Ac-KEEADINNNVKKT-NH2)]

Kd [2]: 56.8 ± 11.2 nM
Molecule: Ac-KEEKDINNNAKKT-NH2 [iNOS N-terminal peptide L (Ac-KEEKDINNNAKKT-NH2)]

Kd [2]: 23.5 ± 9.9 nM
Molecule: Ac-KEEKDANNNVKKT-NH2 [iNOS N-terminal peptide F (Ac-KEEKDANNNVKKT-NH2)]

Kd [2]: 14 ± 3 nM
Molecule: Ac-KEAKDINNNVKKT-NH2 [iNOS N-terminal peptide B (Ac-KEAKDINNNVKKT-NH2)]
